Measurements taken from ChEMBL document CHEMBL1275350, “First in class, potent, and orally bioavailable NADPH oxidase isoform 4 (Nox4) inhibitors for the treatment of idiopathic pulmonary fibrosis” (J Med Chem, 2010).

Tests used:
[1] = target: Polyunsaturated fatty acid lipoxygenase ALOX15 (Homo sapiens) (UniProt P16050); test: Inhibition of 15-lipoxygenase at 10 uM
NADPH oxidase 2 = NADPH oxidase 2 (Homo sapiens, UniProt P04839); test: Inhibition of human NOX2 overexpressed in […] cell membrane assessed as ROS production by cell free assay in presence of NADPH
Outline: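 Nox2 source: membranes from human polymorphonuclear cells, sonicated and collected at the 17/40% sucrose interface. ROS read by Amplex Red/HRP in PBS after NADPH addition, with compound at 1 nM–100 μM for 20 min at 37 °C. Background taken without membranes or agonist. Ki via Cheng-Prusoff, mean of ≥3 experiments in triplicate.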

Plasma = test: Unbound fraction in Sprague-Dawley rat 50% plasma protein; assay type: ADME, cell-free
[2] = Permeability across human Caco-2 cell membrane at 10 uM after 2 hrs; assay type: ADME, cell-based
Outline: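 Caco-2 monolayers grown 20 days in DMEM, used when TEER >800 Ω·cm2. Dosed at 10 μM final in HBSS pH 6.5 with 1% DMSO, apical-to-basolateral and basolateral-to-apical. Incubated 2 h at 37 °C, both compartments sampled, LC-MS/MS with five-point calibration. Papp = (dQ/dt)/(C0A).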

Cytochrome P450 2C19 = Cytochrome P450 2C19 (Homo sapiens, UniProt P33261); test: Inhibition of human CYP2C19; assay type: ADME
Outline: (§1)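 Recombinant human CYP isoforms with isoform-specific probe substrates and NADPH. Compound at 0.1–25 μM, final DMSO 0.3%. Metabolites measured by mass spectrometry, except CYP1A2, which used a fluorescent metabolite. IC50 derived from the decrease in metabolite formation compared with vehicle control.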

Cytochrome P450 3A4 = Cytochrome P450 3A4 (Homo sapiens, UniProt P08684); test: Inhibition of human CYP3A4; assay type: ADME; outline: as §1
Cytochrome P450 3A4, sequence (P08684 whole entry): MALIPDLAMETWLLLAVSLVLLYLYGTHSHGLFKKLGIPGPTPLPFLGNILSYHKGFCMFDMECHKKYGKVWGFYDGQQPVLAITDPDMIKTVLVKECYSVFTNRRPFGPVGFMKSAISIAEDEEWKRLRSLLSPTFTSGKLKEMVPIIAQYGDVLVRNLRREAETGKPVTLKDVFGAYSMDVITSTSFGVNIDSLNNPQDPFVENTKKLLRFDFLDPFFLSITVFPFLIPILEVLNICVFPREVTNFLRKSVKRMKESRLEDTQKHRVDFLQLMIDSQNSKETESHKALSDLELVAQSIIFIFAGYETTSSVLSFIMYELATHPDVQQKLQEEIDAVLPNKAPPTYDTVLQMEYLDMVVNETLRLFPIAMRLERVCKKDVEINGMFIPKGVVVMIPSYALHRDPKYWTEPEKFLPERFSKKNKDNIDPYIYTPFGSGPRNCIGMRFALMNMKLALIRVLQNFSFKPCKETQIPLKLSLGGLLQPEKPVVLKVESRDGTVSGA

[3] = Intrinsic clearance in human liver microsomes assessed as per mg of protein at 0.5 uM; assay type: ADME, Microsome
Outline: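 Phase I stability assay in pooled liver microsomes (human: male and female; rat: male Sprague-Dawley). Microsomes at 0.5 mg/mL final in 0.1 M phosphate pH 7.4. Compound 0.5 μM final, 0.25% DMSO. Preincubated at 37 °C, reaction started with 1 mM NADPH. Sampled at 0, 5, 15, 30 and 45 min, with a 45 min minus-NADPH control. Methanol quench with internal standard, LC/MS-MS, intrinsic clearance calculated.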

Cytochrome P450 2C9 = Cytochrome P450 2C9 (Homo sapiens, UniProt P11712); test: Inhibition of human CYP2C9; assay type: ADME; outline: as §1
[4] = AUC (infinity) in Sprague-Dawley rat at 10 mg/kg, po; assay type: ADME, organism-based; set-up: time infinity, dose 10 mg/kg, route oral; details: plasma
Outline: (§2)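 Parallel design with six male rats: three given 5 mg/kg iv in EDPW (10% EtOH, 10% DMA, 30% PG, 50% water), three given 10 mg/kg orally in aqueous 0.5% CMC with 0.25% Tween 20. Carotid cannula blood sampled up to 24 h. Plasma levels by LC/MS/MS (LLOQ 1.00 ng/mL). Noncompartmental analysis.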

[5] = Oral bioavailability in Sprague-Dawley rat at 10 mg/kg; assay type: ADME, organism-based; details: in vivo
Outline: (§3)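 Parallel design in male rats, three per group. Group 1: 5 mg/kg iv in EDPW (10% EtOH, 10% DMA, 30% PG, 50% water). Group 2: 10 mg/kg oral in aqueous 0.5% CMC with 0.25% Tween 20. Carotid cannula blood drawn up to 24 h. Plasma measured by LC/MS/MS (LLOQ 1.00 ng/mL), noncompartmental analysis.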

[6] = Tmax in Sprague-Dawley rat at 10 mg/kg, po; assay type: ADME, organism-based; set-up: dose 10 mg/kg, route oral; details: in vivo; outline: as §3
[7] = AUC (infinity) in Sprague-Dawley rat at 5 mg/kg, iv; assay type: ADME, organism-based; set-up: time infinity, dose 5 mg/kg, route intravenous; details: plasma; outline: as §2
NADPH oxidase 1 = NADPH oxidase 1 (Homo sapiens, UniProt Q9Y5S8); test: Inhibition of human NOX1 overexpressed in […] cell membrane assessed as ROS production by cell free assay in presence of NADPH; details: in the assay text read “T-REx-CHO cell membrane” for “human PMN cell membrane”
NADPH oxidase 1, sequence (Q9Y5S8 whole entry): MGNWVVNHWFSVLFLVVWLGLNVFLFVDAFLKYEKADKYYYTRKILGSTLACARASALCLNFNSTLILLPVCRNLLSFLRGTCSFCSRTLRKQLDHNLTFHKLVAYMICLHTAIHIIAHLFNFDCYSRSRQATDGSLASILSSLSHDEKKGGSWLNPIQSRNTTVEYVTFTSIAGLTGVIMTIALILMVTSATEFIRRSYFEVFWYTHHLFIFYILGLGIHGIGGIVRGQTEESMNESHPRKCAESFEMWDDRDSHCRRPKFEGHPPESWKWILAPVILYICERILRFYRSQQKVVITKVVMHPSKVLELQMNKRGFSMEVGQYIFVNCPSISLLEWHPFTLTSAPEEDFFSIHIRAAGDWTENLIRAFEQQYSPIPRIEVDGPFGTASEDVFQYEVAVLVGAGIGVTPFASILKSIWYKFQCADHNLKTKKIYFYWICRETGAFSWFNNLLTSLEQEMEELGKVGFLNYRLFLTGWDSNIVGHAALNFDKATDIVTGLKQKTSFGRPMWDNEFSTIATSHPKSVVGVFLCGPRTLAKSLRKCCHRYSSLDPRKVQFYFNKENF
Outline: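 Membranes from T-REx-CHO cells stably co-transfected with human NOX1, p22, NOXA1 and NOXO1, induced with tetracycline (1 μg/mL, 24 h), prepared on a 17/40% sucrose gradient. Incubated in PBS with Amplex Red, HRP and cofactors, then NADPH added. Compound at 1 nM–100 μM, 20 min at 37 °C. Ki by Cheng-Prusoff, at least three experiments in triplicate.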

[8] = Cmax in Sprague-Dawley rat at 5 mg/kg, iv; assay type: ADME, organism-based; set-up: dose 5 mg/kg, route intravenous; details: in vivo; outline: as §2
[9] = Half life in Sprague-Dawley rat at 5 mg/kg, iv; assay type: ADME, organism-based; set-up: dose 5 mg/kg, route intravenous; details: in vivo; outline: as §2
[10] = Clearance in Sprague-Dawley rat at 5 mg/kg, iv; assay type: ADME, organism-based; set-up: dose 5 mg/kg, route intravenous; details: in vivo; outline: as §2
[11] = Volume of distribution at steady state in Sprague-Dawley rat at 5 mg/kg, iv; assay type: ADME, organism-based; set-up: dose 5 mg/kg, route intravenous; details: in vivo, read-out: Vdss; outline: as §3
Rattus norvegicus = species: Rattus norvegicus; test: Inhibition of rat AMPK at 10 uM
[12] = Inhibition of calcium channel at 10 uM
[13] = Inhibition of chloride channel at 10 uM
[14] = Inhibition of sodium channel at 10 uM
[15] = Inhibition of potassium channel at 10 uM
MAO-B = MAO-B (Homo sapiens, UniProt P27338); test: Inhibition of MAO-B at 10 uM
MAO-B, sequence (P27338 whole entry): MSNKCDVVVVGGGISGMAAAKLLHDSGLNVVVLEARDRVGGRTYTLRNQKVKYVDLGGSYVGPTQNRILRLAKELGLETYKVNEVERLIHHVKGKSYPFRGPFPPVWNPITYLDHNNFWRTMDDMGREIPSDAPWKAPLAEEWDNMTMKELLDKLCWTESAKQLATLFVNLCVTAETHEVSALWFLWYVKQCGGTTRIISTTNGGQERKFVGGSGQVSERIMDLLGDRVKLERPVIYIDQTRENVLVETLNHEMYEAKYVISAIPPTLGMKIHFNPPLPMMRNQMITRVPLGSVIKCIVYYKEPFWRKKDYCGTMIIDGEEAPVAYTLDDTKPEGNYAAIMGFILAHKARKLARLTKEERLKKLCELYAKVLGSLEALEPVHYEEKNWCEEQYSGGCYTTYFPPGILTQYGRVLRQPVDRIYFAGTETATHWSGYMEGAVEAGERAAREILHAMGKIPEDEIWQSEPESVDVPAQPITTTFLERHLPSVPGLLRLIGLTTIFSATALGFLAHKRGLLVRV

[16] = target: MAP kinase p38 (Homo sapiens) (UniProt O15264+Q15759+Q16539+P53778); test: Inhibition of human p38 MAP kinase at 10 uM; assay type: protein assay
[17] = target: Myeloperoxidase (Homo sapiens) (UniProt P05164); test: Inhibition of human myeloperoxidase at 10 uM
[18] = target: Protein kinase C alpha type (Homo sapiens) (UniProt P17252); test: Inhibition of human PKCalpha at 10 uM
[19] = target: Protein kinase C beta type (Homo sapiens) (UniProt P05771); test: Inhibition of human PKCbeta at 10 uM
[20] = target: Protein kinase C delta type (Homo sapiens) (UniProt Q05655); test: Inhibition of human PKCdelta at 10 uM
[21] = target: Phosphatidylinositol 4,5-bisphosphate 3-kinase catalytic subunit beta isoform (Homo sapiens) (UniProt P42338); test: Inhibition of PI3Kbeta at 10; details: concentration not given here
Phosphatidylinositol 4,5-bisphosphate 3-kinase catalytic subunit beta isoform (Homo sapiens), sequence (P42338 whole entry, looked up, canonical isoform): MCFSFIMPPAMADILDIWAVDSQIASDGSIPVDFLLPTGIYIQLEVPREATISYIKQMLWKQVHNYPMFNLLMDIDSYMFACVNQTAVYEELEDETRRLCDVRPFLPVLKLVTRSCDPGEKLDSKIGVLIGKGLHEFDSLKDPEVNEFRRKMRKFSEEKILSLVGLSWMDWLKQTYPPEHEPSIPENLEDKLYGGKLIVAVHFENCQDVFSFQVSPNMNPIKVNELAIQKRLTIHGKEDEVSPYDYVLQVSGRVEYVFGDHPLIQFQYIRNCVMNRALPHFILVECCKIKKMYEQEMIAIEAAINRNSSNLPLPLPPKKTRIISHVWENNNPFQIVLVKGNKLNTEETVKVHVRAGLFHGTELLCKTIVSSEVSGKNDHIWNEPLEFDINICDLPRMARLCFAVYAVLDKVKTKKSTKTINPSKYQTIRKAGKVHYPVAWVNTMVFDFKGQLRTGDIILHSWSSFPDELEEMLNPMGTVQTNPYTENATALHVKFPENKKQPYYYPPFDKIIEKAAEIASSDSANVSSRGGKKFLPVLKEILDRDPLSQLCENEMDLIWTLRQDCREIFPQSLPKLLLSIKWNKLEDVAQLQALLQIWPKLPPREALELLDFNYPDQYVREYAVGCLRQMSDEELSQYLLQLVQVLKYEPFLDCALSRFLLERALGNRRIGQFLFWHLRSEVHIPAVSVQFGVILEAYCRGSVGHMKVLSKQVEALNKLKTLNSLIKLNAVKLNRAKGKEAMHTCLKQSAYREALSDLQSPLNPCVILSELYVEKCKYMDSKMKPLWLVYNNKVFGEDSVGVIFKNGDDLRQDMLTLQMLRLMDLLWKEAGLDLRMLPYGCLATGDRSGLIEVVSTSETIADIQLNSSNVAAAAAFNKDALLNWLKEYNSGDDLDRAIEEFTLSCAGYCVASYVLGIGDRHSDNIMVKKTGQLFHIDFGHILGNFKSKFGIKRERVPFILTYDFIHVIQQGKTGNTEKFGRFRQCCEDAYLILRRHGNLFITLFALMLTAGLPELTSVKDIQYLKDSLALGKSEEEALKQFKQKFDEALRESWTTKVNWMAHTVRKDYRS

[22] = target: Phosphatidylinositol 4,5-bisphosphate 3-kinase catalytic subunit gamma isoform (Homo sapiens) (UniProt P48736); test: Inhibition of PI3Kgamma at 10; details: concentration not given here
Phosphatidylinositol 4,5-bisphosphate 3-kinase catalytic subunit gamma isoform (Homo sapiens), sequence (P48736 whole entry, looked up, canonical isoform): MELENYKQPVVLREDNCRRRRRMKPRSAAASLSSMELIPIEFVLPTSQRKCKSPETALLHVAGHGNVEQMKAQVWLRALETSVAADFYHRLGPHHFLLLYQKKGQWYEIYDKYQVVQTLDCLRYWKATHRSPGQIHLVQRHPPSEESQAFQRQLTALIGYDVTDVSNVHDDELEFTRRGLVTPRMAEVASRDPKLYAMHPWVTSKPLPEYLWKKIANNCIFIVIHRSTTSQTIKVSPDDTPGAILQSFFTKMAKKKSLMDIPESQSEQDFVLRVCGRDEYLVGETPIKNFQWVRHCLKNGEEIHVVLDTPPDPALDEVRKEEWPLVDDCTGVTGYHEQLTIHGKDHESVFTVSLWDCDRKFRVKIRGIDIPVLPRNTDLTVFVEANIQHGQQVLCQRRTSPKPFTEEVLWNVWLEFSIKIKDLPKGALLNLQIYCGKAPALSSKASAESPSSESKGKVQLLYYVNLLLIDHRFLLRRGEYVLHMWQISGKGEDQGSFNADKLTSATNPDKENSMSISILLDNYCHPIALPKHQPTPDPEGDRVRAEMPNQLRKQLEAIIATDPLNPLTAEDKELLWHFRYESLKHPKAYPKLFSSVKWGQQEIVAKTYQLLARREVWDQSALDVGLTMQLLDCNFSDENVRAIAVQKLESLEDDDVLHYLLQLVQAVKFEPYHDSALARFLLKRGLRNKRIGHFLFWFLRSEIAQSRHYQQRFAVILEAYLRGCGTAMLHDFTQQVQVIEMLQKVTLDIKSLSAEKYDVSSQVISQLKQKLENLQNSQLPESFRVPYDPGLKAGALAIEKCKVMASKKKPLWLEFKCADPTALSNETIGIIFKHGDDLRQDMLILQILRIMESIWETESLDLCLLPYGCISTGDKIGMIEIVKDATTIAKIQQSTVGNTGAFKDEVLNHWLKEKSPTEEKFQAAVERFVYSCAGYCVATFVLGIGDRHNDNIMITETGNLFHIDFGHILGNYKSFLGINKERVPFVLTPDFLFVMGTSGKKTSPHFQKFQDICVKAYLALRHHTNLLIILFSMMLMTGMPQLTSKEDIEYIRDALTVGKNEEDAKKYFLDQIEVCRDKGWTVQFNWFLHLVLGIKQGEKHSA

[23] = target: Phosphatidylinositol 4,5-bisphosphate 3-kinase catalytic subunit delta isoform (Homo sapiens) (UniProt O00329); test: Inhibition of PI3Kdelta at 10; details: concentration not given here
Phosphatidylinositol 4,5-bisphosphate 3-kinase catalytic subunit delta isoform (Homo sapiens), sequence (O00329 whole entry, canonical isoform): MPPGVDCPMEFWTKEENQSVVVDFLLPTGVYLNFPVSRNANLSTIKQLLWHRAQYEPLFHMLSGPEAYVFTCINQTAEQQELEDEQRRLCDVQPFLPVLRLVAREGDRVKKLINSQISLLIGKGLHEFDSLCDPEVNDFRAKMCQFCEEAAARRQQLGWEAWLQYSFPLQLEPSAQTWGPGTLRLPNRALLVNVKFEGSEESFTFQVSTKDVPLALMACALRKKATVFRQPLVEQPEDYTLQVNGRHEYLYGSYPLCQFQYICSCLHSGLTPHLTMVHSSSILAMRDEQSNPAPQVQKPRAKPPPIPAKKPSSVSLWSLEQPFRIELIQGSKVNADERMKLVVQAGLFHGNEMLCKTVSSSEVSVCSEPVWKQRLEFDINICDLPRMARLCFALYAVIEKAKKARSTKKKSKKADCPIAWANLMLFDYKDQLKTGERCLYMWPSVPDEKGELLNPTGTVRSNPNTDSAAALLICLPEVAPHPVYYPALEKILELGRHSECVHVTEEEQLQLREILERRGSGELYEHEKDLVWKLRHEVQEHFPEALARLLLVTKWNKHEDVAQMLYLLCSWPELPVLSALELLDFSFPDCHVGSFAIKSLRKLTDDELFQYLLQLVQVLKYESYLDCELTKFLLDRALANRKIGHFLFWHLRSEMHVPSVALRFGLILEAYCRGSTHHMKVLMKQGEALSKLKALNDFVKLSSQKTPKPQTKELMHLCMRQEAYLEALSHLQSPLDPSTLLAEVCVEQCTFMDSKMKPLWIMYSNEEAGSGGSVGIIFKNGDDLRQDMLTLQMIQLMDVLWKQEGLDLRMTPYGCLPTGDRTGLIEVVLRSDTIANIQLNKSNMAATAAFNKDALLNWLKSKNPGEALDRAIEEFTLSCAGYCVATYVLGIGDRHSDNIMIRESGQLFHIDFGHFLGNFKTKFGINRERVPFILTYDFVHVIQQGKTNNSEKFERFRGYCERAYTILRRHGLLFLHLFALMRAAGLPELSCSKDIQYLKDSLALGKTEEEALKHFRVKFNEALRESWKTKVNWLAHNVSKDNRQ

[24] = target: Endothelin-1 receptor (Homo sapiens) (UniProt P25101); test: Inhibition of human ET-A receptor at 10 uM
Cytochrome P450 2D6 = Cytochrome P450 2D6 (Homo sapiens, UniProt P10635); test: Inhibition of human CYP2D6; assay type: ADME; outline: as §1
Cytochrome P450 1A2 = Cytochrome P450 1A2 (Homo sapiens, UniProt P05177); test: Inhibition of human CYP1A2; assay type: ADME; outline: as §1
[25] = Genotoxicity in Salmonella Typhimurium at 100 uM by mini Ames test; assay type: toxicity; details: salmonella enterica subsp. enterica serovar typhimurium

With `Cc1c2c(=O)n(-c3ccccc3Cl)[nH]c2cc(=O)n1Cc1ccccn1` the inhibition [1] was 0%, the Ki (NADPH oxidase 2) was 1.53 µM and the Fu (Plasma) was 20.5%. The Papp at 2 h, 10 µM [2] was 21.4 ×10⁻⁶ cm/s, the IC50 (Cytochrome P450 2C19) was > 25 µM and the IC50 (Cytochrome P450 3A4) was 20.9 µM. For the same compound, the microsomal CLint at 0.5 µM [3] was 24.8 µL/min/mg, the IC50 (Cytochrome P450 2C9) was > 25 µM and the AUC(0-inf) [4] was 10900 ng·h/mL. For the same compound, the bioavailability [5] was 54%, the Tmax [6] was 1.5 h and the AUC(0-inf) [7] was 11000 ng·h/mL. It also gave a Ki (NADPH oxidase 1) of 0.16 µM, a Cmax [8] of 12100 ng/mL and a half-life [9] of 3.63 h. It also gave a clearance [10] of 7.83 mL/min/kg, a Vd [11] of 1.08 L/kg and an inhibition (Rattus norvegicus) of 0%. For the same compound, the inhibition [12] was 0%, the inhibition [13] was 0% and the inhibition [14] was 4%. The inhibition [15] was 0%, the inhibition at 10 µM (MAO-B) was 0% and the inhibition [16] was 10%. The inhibition [17] was 0%, the inhibition [18] was 0% and the inhibition [19] was 0%. The inhibition [20] was 0%, the inhibition [21] was 0% and the inhibition [22] was 0%. For the same compound, the inhibition [23] was 0%, the inhibition [24] was 0% and the IC50 (Cytochrome P450 2D6) was > 25 µM. For the same compound, the IC50 (Cytochrome P450 1A2) was > 25 µM and the Activity [25] was “Non-toxic”.
